In ChEMBL document CHEMBL3784974, “Design and Structural Characterization of Potent and Selective Inhibitors of Phosphatidylinositol 4 Kinase IIIβ” (J Med Chem, 2016):
Activity calls are given as the source filed them. The rule behind the calls is not given here.

Columns and labels:
[1] = target: Phosphatidylinositol 4,5-bisphosphate 3-kinase catalytic subunit alpha isoform (Homo sapiens, UniProt P42336); test: Inhibition of N-terminal histidine6-tagged recombinant human full length PI3Kalpha expressed in baculovirus infected Sf21 insect cells preincubated for 15 mins followed by addition of cold ATP/gamma32P-ATP measured after 15 mins
Procedure, shortened: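 Radiometric membrane-capture lipid kinase assay. Enzyme premixed with PIP2:DOPS:DOPC vesicles and BSA. Inhibitor diluted in 10% DMSO/kinase buffer, preincubated 15 min, then cold ATP plus γ32P-ATP added and run 15 min. Final conditions: 50mM HEPES pH 7.5, 100mM NaCl, 0.03% CHAPS, 10mM MgCl2, 1mM EGTA, 2mM DTT, 3.3nM PI3Kα, 80µM PIP2, 500ng/µL BSA, 2% DMSO, 10µM ATP, 2uCi γ32P-ATP. Product spotted onto nitrocellulose, washed in 1M NaCl/1% phosphoric acid, phosphorimaged.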

[2] = target: Phosphatidylinositol 4,5-bisphosphate 3-kinase catalytic subunit beta isoform (Homo sapiens) (UniProt P42338); test: Inhibition of N-terminal histidine-tagged recombinant human full length PI3Kbeta expressed in baculovirus infected Sf9 insect cells upto 20 uM preincubated for 15 mins followed by addition of cold ATP/gamma32P-ATP measured after 15 mins
Procedure, shortened: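 PI3Kβ 0.6 nM final; inhibitor preincubated 15 min, reaction 15 min. Final: 50 mM HEPES pH 7.5, 100 mM NaCl, 0.03% CHAPS, 10 mM MgCl2, 1 mM EGTA, 2 mM DTT, 80 µM PIP2 (PIP2:DOPS:DOPC), 500 ng/µL BSA, 2% DMSO, 10 µM ATP, 2 uCi γ32P-ATP; membrane capture, phosphorimaging.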

[3] = target: T1, Phosphatidylinositol 3-kinase C2 domain-containing subunit gamma (Homo sapiens, UniProt O75747); test: Inhibition of N-terminal GST-tagged recombinant human full length PI3KC2gamma expressed in baculovirus infected Sf21 insect cells preincubated for 15 mins followed by addition of cold ATP/gamma32P-ATP measured after 15 mins
T1 sequence (O75747 whole entry): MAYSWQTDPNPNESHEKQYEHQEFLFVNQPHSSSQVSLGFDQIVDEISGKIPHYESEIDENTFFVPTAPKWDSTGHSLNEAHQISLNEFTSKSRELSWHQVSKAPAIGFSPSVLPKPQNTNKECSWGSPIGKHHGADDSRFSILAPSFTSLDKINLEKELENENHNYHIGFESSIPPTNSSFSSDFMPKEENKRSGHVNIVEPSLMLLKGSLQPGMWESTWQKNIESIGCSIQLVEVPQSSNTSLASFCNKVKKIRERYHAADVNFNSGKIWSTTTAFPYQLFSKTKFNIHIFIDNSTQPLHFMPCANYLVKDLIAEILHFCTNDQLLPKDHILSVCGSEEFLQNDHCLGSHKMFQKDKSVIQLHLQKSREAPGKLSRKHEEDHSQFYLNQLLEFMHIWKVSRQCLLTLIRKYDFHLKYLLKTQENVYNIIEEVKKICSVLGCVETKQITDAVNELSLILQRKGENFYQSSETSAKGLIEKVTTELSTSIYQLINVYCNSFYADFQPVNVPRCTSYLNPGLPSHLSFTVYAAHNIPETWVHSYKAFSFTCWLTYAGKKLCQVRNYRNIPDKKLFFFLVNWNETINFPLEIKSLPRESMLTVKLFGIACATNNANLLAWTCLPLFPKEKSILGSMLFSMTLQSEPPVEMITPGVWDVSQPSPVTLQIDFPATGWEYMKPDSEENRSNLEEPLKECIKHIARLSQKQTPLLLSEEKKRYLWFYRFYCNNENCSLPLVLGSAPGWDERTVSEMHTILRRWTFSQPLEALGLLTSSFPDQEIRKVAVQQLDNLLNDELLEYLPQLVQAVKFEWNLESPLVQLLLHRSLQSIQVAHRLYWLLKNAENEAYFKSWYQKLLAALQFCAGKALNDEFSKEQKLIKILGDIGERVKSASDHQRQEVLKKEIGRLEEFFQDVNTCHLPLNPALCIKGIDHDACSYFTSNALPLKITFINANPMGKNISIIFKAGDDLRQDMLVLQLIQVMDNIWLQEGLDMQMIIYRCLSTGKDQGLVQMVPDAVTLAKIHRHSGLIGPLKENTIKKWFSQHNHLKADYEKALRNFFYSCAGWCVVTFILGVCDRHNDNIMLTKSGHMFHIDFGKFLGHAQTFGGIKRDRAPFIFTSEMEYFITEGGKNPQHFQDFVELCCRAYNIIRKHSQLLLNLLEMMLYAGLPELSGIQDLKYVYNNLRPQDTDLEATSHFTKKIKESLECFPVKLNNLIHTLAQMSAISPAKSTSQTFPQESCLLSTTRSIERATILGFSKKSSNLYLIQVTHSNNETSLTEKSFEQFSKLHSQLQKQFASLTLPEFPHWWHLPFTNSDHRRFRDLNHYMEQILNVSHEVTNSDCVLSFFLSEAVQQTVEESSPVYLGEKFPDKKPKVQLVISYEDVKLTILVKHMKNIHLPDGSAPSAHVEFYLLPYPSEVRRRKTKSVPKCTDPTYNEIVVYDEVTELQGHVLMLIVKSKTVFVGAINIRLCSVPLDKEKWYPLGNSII
Procedure, shortened: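 1 nM PI3KC2γ, 15 min inhibitor preincubation, 15 min reaction. Final: 50 mM HEPES pH 7.5, 100 mM NaCl, 0.03% CHAPS, 10 mM MgCl2, 1 mM EGTA, 2 mM DTT, 100 µM PI (PI:DOPS:DOPC), 500 ng/µL BSA, 2% DMSO, 10 µM ATP, 2 uCi γ32P-ATP. Nitrocellulose capture, phosphorimaging.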

[4] = target: Phosphatidylinositol 3-kinase catalytic subunit type 3 (Homo sapiens, UniProt Q8NEB9); test: Inhibition of GST-tagged recombinant human full length VPS34 expressed in baculovirus upto 20 uM preincubated for 15 mins followed by addition of cold ATP/gamma32P-ATP measured after 1 hr in presence of MnCl2
Procedure, shortened: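 Radiometric membrane-capture assay, 10 nM purchased vps34, 15 min preincubation with inhibitor, then 1 h reaction. Final: 50 mM HEPES pH 7.5, 0.1% CHAPS, 2mM MnCl2, 1 mM EGTA, 2 mM DTT, 100 µM PI in PI:DOPS:DOPC, 500 ng/µL BSA, 2% DMSO, 10 µM ATP, 2.5 uCi γ32P-ATP; spots washed, phosphorimaged.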

Chain of Phosphatidylinositol 4,5-bisphosphate 3-kinase catalytic subunit alpha isoform (P42336 whole entry, canonical isoform): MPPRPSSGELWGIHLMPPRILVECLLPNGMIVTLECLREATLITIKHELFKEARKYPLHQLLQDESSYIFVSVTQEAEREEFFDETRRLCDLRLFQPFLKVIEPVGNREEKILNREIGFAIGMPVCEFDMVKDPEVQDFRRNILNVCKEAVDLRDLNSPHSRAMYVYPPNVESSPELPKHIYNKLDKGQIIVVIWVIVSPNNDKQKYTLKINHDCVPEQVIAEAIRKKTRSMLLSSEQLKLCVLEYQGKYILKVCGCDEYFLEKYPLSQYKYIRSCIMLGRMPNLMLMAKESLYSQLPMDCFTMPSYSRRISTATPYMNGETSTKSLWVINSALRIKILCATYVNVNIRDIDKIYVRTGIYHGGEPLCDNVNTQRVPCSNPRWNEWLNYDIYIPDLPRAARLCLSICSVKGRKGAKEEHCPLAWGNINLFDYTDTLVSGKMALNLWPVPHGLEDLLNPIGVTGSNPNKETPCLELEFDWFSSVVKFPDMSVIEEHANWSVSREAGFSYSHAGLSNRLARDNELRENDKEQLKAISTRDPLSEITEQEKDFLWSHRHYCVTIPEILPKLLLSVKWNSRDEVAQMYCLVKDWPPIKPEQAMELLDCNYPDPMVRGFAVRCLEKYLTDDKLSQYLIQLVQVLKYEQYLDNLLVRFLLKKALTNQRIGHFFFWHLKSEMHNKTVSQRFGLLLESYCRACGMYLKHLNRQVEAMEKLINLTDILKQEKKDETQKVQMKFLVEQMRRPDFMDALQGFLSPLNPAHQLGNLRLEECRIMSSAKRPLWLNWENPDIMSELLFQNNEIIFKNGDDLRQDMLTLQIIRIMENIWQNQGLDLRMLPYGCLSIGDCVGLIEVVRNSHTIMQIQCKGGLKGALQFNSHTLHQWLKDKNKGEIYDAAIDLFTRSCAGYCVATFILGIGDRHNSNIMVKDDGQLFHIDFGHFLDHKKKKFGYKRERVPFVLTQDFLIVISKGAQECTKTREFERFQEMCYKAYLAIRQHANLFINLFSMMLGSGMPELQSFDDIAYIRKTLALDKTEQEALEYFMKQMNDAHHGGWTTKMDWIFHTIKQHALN
Chain of Phosphatidylinositol 4,5-bisphosphate 3-kinase catalytic subunit beta isoform (Homo sapiens) (P42338 whole entry, looked up, canonical isoform): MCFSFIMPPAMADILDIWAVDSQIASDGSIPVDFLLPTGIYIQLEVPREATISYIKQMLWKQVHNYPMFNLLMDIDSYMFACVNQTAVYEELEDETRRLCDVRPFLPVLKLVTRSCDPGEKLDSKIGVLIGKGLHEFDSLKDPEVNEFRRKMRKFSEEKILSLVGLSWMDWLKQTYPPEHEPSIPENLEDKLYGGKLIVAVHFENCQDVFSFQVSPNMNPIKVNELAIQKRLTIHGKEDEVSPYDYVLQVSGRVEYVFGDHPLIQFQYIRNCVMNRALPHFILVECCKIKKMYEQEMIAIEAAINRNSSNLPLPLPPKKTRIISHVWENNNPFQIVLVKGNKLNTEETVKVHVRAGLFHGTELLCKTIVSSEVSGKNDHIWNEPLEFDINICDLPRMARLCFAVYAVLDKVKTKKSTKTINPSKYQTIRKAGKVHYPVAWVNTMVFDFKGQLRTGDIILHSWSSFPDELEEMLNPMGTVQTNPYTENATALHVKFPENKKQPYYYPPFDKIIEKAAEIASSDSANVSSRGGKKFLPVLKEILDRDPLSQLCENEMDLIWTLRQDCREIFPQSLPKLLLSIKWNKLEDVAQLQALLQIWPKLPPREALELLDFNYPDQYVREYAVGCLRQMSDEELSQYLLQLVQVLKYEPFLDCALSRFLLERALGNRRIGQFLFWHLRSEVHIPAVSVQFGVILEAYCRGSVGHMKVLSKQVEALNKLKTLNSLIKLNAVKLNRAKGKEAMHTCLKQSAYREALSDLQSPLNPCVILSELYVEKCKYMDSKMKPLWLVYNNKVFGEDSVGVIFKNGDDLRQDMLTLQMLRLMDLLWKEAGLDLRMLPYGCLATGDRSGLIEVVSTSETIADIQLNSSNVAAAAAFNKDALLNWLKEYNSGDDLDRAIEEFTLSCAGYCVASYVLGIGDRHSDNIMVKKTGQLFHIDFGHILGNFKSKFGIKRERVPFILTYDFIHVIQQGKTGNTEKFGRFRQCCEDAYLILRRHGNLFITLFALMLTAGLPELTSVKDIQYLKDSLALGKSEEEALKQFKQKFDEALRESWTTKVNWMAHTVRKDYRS
Chain of Phosphatidylinositol 3-kinase catalytic subunit type 3 (Q8NEB9 whole entry): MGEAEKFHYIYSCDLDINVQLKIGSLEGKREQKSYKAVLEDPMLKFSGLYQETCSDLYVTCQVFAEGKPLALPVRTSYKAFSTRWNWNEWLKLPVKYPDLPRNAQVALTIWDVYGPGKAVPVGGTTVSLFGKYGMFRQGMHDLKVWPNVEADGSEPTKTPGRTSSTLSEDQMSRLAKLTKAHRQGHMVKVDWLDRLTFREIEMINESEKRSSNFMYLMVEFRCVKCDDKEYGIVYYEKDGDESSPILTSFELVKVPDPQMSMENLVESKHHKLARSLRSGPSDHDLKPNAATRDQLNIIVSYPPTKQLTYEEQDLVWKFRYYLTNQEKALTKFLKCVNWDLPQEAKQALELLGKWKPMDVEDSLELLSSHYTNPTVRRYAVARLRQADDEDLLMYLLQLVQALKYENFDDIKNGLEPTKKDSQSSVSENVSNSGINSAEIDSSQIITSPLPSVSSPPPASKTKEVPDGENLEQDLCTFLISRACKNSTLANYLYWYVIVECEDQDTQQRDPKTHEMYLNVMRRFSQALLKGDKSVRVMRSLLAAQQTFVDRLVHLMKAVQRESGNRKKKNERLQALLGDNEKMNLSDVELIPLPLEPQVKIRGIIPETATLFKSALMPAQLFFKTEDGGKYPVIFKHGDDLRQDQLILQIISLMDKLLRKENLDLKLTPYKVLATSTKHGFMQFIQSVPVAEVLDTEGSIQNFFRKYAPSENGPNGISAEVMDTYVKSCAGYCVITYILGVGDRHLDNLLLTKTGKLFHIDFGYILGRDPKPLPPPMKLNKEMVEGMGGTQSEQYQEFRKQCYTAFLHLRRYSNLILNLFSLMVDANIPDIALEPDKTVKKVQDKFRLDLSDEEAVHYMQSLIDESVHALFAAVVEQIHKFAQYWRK

Compound	IC50 [1] [nM]	inhibition [2] [%]	IC50 [3] [nM]	inhibition [4]
COc1ccc(-c2sc(NC(=O)C(C)(C)C)nc2C)cc1S(=O)(=O)Nc1ccc(O)cc1	10000	< 20	1000	inactive
COc1ccc(-c2sc(NC(=O)C3CCCC3)nc2C)cc1S(=O)(=O)Nc1ccc(O)cc1	2000	< 50	1000	inactive
